Measurements from ChEMBL document CHEMBL1125195, “Novel compounds possessing potent cAMP and cGMP phosphodiesterase inhibitory activity. Synthesis and cardiovascular effects of a series of imidazo[1,2-a]quinoxalinones and imidazo[1,5-a]quinoxalinones and their aza analogues” (J Med Chem, 1991).
Active and inactive are the calls of the source. No cut-off for these calls is given here.

Columns and labels:
[1] = In vitro increase in contractile force in ferret papillary muscle strips.; type: functional, Mustela putorius furo, Muscle tissue
How it was run: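 Ferret papillary muscle; value is drug concentration (μM) giving a 20% rise in contractile force. Mean of at least two determinations, ranges within ±10%. Inotropic effect also tested with 1 μM propranolol co-administered. NR means not reached at 100 μM.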

[2] = Inhibition of crude cAMP phosphodiesterase from canine […]; design: species or system Canis lupus familiaris
How it was run: (§1)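 Crude homogenates: cAMP PDE from canine cardiac tissue, cGMP PDE from canine thoracic aorta. Value is drug concentration (μM) giving 50% inhibition. Mean of at least three determinations, ranges within ±10%.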

[3] = species on record: Canis familiaris; test: In vitro vascular relaxation in canine coronary arteries precontracted with prostaglandin F2alpha.; type: functional; conditions: Canis lupus familiaris
How it was run: (§2)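 Isolated vessels in warm PSS. Arteries constricted with prostaglandin F2α, veins with phenylephrine. Cumulative drug challenges, each added after relaxation plateaued. Delta force is expressed as % of agonist actual force (total minus basal) and as % of maximal relaxation. EC50 is found by linear interpolation between the points bracketing 50% relaxation. Afterwards tissues were rinsed every 10 min, reconstricted, and challenged with acetylcholine (arteries) or thrombin (veins).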

[4] = species on record: Canis familiaris; test: In vitro vascular relaxation in canine mesenteric veins precontracted with phenylephrine.; type: functional; conditions: Canis lupus familiaris, Mesenteric vein; how it was run: as §2
[5] = Inhibition of crude cGMP phosphodiesterase from canine thoracic aorta; type: tissue-based, Canis lupus familiaris; how it was run: as §1
[6] = tested on: Canis familiaris; test: (§3) Percent change in left ventricle contractile force in anesthetized dogs after intravenous administration at 0.3 mg/kg; type: functional, Canis lupus familiaris, Heart left ventricle
[7] = tested on: Canis familiaris; test: Percent change in mean arterial blood pressure after intravenous administration in anesthetized dogs at 0.03 mg/kg (NC<10%); type: functional, organism-based; design: dose 0.03 mg/kg; conditions: Canis lupus familiaris
[8] = tested on: Canis familiaris; test: (§4) Percent change in mean arterial blood pressure after intravenous administration in anesthetized dogs at 0.3 mg/kg; type: functional, Canis lupus familiaris
[9] = tested on: Canis familiaris; test: Percent change in mean arterial blood pressure after intravenous administration in anesthetized dogs at 0.1 mg/kg; type: functional, Canis lupus familiaris
[10] = tested on: Canis familiaris; test: Percent change in left ventricle contractile force in anesthetized dogs after intravenous administration at 0.03 mg/kg; type: functional, Canis lupus familiaris, Heart left ventricle
[11] = tested on: Canis familiaris; test: Percent change in heart rate after intravenous administration in anesthetized dogs at 0.3 mg/kg; type: functional, Canis lupus familiaris
[12] = tested on: Canis familiaris; test: Percent change in heart rate after intravenous administration in anesthetized dogs at 0.1 mg/kg; type: functional, Canis lupus familiaris
[13] = tested on: Canis familiaris; test: Percent change in heart rate in anesthetized dogs after intravenous administration at 0.03 mg/kg; type: functional, Canis lupus familiaris
[14] = Inhibition of crude cGMP phosphodiesterase from canine thoracic aorta (NR = no effect at 100 uM); type: tissue-based, Canis lupus familiaris; how it was run: as §1
[15] = tested on: Canis familiaris; test: Percent change in left ventricle contractile force in anesthetized dogs after intravenous administration at 0.1 mg/kg; type: functional, Canis lupus familiaris, Heart left ventricle
[16] = tested on: Canis familiaris; test: Percent change in heart rate after intravenous administration in anesthetized dogs at 1.0 mg/kg; type: functional, Canis lupus familiaris
[17] = tested on: Canis familiaris; test: (§5) Percent change in mean arterial blood pressure after intravenous administration in anesthetized dogs at 1.0 mg/kg; type: functional, Canis lupus familiaris
[18] = tested on: Canis familiaris; test: (§6) Percent change in left ventricle contractile force in anesthetized dogs after intravenous administration at 1.0 mg/kg; type: functional, Canis lupus familiaris, Heart left ventricle
[19] = tested on: Canis familiaris; test: Percent change in heart rate after intravenous administration in anesthetized dogs at 0.1 mg/kg (NC<10%); type: functional, organism-based; design: dose 0.1 mg/kg; conditions: Canis lupus familiaris
[20] = tested on: Canis familiaris; test: Percent change heart rate after intravenous administration in anesthetized dogs at 0.1 mg/kg; type: functional, Canis lupus familiaris
[21] = tested on: Canis familiaris; test: as §3; type: functional, Canis lupus familiaris, Heart left ventricle; remark: listed apart in the source
How it was run: (§7)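 Anesthetized dogs, drug given intravenously at the stated dose. Percent change recorded in LV dP/dt (contractile force), heart rate and mean arterial pressure. Mean of at least four determinations; LV dP/dt ranges within ±10%.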

[22] = tested on: Canis familiaris; test: as §6; type: functional, Canis lupus familiaris, Heart left ventricle; how it was run: as §7; remark: listed apart in the source
[23] = tested on: Canis familiaris; test: (§8) Percent change in mean arterial blood pressure after intravenous administration in anesthetized dogs at 1.0 mg/kg (NC<10%); type: functional, Canis lupus familiaris
[24] = tested on: Canis familiaris; test: Percent change heart rate after intravenous administration in anesthetized dogs at 1.0 mg/kg; type: functional, Canis lupus familiaris; how it was run: as §7
[25] = tested on: Canis familiaris; test: Percent change in mean arterial blood pressure after intravenous administration in anesthetized dogs at 0.1 mg/kg (NC<10%); type: functional, Canis lupus familiaris
[26] = tested on: Canis familiaris; test: as §5; type: functional, Canis lupus familiaris; how it was run: as §7; remark: listed apart in the source
[27] = tested on: Canis familiaris; test: (§9) Percent change in left ventricle contractile force in anesthetized dogs after intravenous administration at 3.0 mg/kg; type: functional, Canis lupus familiaris, Heart left ventricle; how it was run: as §7
[28] = tested on: Canis familiaris; test: Percent change heart rate after intravenous administration in anesthetized dogs at 0.3 mg/kg (NC<10%); type: functional, Canis lupus familiaris; how it was run: as §7
[29] = Inhibition of crude cAMP phosphodiesterase from canine […] (NR = no effect at 100 ug); design: species or system Canis lupus familiaris
How it was run: (§10)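 Crude PDEs from canine tissue homogenates: cAMP enzyme from cardiac tissue, cGMP enzyme from thoracic aorta. Value is drug concentration (μM) causing 50% inhibition. Mean of at least three determinations, ranges within ±10%.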

[30] = tested on: Canis familiaris; test: as §4; type: functional, Canis lupus familiaris; how it was run: as §7; remark: listed apart in the source
[31] = tested on: Canis familiaris; test: (§11) Percent change in mean arterial blood pressure after intravenous administration in anesthetized dogs at 3.0 mg/kg; type: functional, Canis lupus familiaris; how it was run: as §7
[32] = Inhibition of crude cGMP phosphodiesterase from canine thoracic aorta (NR = no effect at 100 ug); type: tissue-based, Canis lupus familiaris; how it was run: as §10
[33] = species on record: Mustela putorius furo; test: In vitro increase in contractile force in ferret papillary muscle strips (NR = not reached at 100 ug); type: functional, tissue-based; conditions: Muscle tissue
How it was run: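 Ferret papillary muscle contractile force measured in vitro; value is drug concentration (μM) giving a 20% rise in contractile force. Inotropic effect also tested with 1 μM propranolol coadministered. Mean of at least two determinations, ranges within ±10%.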

[34] = tested on: Canis familiaris; test: Percent change in heart rate after intravenous administration in anesthetized dogs at 3.0 mg/kg (NC<10%); type: functional, Canis lupus familiaris; how it was run: as §7
[35] = tested on: Canis familiaris; test: as §8; type: functional, organism-based; design: dose 1 mg/kg; conditions: Canis lupus familiaris
[36] = tested on: Canis familiaris; test: as §11; type: functional, Canis lupus familiaris; remark: listed apart in the source
[37] = tested on: Canis familiaris; test: Percent change in heart rate after intravenous administration in anesthetized dogs at 3.0 mg/kg; type: functional, Canis lupus familiaris
[38] = tested on: Canis familiaris; test: as §9; type: functional, Canis lupus familiaris, Heart left ventricle; remark: listed apart in the source
[39] = tested on: Canis familiaris; test: Percent change in mean arterial blood pressure after intravenous administration in anesthetized dogs at 0.3 mg/kg (NC<10%); type: functional, organism-based; design: dose 0.3 mg/kg; conditions: Canis lupus familiaris
[40] = tested on: Canis familiaris; test: Percent change in left ventricle contractile force in anesthetized dogs after intravenous administration at 0.3 mg/kg (NC <10%); type: functional, organism-based; design: dose 0.3 mg/kg; conditions: Canis lupus familiaris, Heart left ventricle
[41] = tested on: Canis familiaris; test: Percent change in heart rate after intravenous administration in anesthetized dogs at 1.0 mg/kg (NC<10%); type: functional, organism-based; design: dose 1 mg/kg; conditions: Canis lupus familiaris
[42] = tested on: Canis familiaris; test: Percent change in heart rate after intravenous administration in anesthetized dogs at 0.3 mg/kg (NC<10%); type: functional, organism-based; design: dose 0.3 mg/kg; conditions: Canis lupus familiaris
[43] = Inhibition of crude cAMP phosphodiesterase from canine […] (NR = no effect at 100 uM); design: species or system Canis lupus familiaris; how it was run: as §1

IC50 [2] [µM] | EC50 [3] [µM] | EC50 [4] [µM] | IC50 [5] [µM] | Compound | CFC20 [1] [µM] | also measured
6 | 5.5 | 1.1 | 24 | Cc1nccn1-c1ccc2nc(O)c3cnc(C)n3c2c1 | 1.2 | 
2 | 5.3 | 0.3 | 3 | CCc1ncc2c(O)nc3ccc(-n4ccnc4)cc3n12 | 1.2 | 
0.4 | 0.5 | 0.1 | 0.3 | CCc1nc(C)cn1-c1ccc2nc(O)c3c(C)nc(CC)n3c2c1 | 1 | 
16 | 49 | 2.8 | 27 | Cc1ncc2c(O)nc3ccccc3n12 | 2.1 | 
2 | 1.7 | 0.4 | 4 | CCc1nc(C)c2c(O)nc3ccc(-n4ccnc4)cc3n12 | 0.6 | 
6 | 1.6 | 0.7 |  | Cc1[nH]c(=O)c(C#N)cc1-c1ccncc1 [MILRINONE] | 0.5 | Delta [6]: 82%; Delta [7]: <10% change from control; Delta [8]: -33%; Delta [9]: -15%; Delta [10]: 31%; Delta [11]: 34%; Delta [12]: 20%; Delta [13]: 12%; IC50 [14]: Not reached; Delta [15]: 58%
1 | 0.3 | 0.5 | 7 | CCc1ncc2c(O)nc3cccnc3n12 | 0.1 | Delta [6]: 40%; Delta [16]: 50%; Delta [8]: -25%; Delta [17]: -40%; Delta [18]: 76%; Delta [9]: -17%; Delta [11]: 30%; Delta [19]: <10% change from control; Delta [15]: 31%
20 | 5.5 | 1 | 28 | CC(C)Cn1c(=O)n(C)c(=O)c2nc[nH]c21 [ISOBUTYLMETHYLXANTHINE] | 1.5 | Delta [20]: 17%; Delta [21]: 41%; Delta [22]: 69%; Delta [23]: <10%; Delta [24]: 45%; Delta [25]: <10%; Delta [11]: 32%; Delta [26]: -18%; Delta [15]: 25%
0.8 | 0.7 | 0.05 | 0.9 | CCc1nc(C)c2c(O)nc3ccc(N4CCOCC4)cc3n12 | 0.5 | 
5 | 14 | 9.3 | 39 | Oc1nc2ccc(-n3ccnc3)nc2n2ccnc12 | 0.5 | 
2 | 1.7 | 0.8 | 0.4 | CCc1nc(C)c2c(O)nc3ccccc3n12 | 0.2 | Delta [6]: 39%; Delta [35]: <10% change from control; Delta [16]: 42%; Delta [36]: -40%; Delta [18]: 85%; Delta [37]: 65%; Delta [38]: 135%; Delta [11]: 22%; Delta [39]: <10% change from control
6 | 28 | 3.1 | 13 | Oc1nc2ccc(-n3ccnc3)cc2n2ccnc12 | 3.1 | 
5 | 5.2 | 2.2 | 5 | CCc1ncc2c(O)nc3ccncc3n12 | 0.3 | 
22 | 11 | 3.4 | 38 | CCc1nc(C)c2c(N)nc3ccccc3n12 |  | 
18 | 12 | 3.8 | 17 | CCc1nc(C)c2c(=O)n(C)c3ccccc3n12 | 2.3 | 
42 | 5.1 | 0.4 | 36 | Cc1cn2c(n1)c(O)nc1ccccc12 | 11 | 
49 |  |  | 44 | Oc1nc2ccccc2n2ccnc12 | 10 | 
44 | 11 | 10 | 27 | Oc1nc2cccnc2n2ccnc12 | 2.2 | Delta [40]: <10% change from control; Delta [35]: <10% change from control; Delta [36]: -40%; Delta [18]: 42%; Delta [37]: 24%; Delta [41]: <10% change from control; Delta [42]: <10% change from control; Delta [38]: 81%; Delta [39]: <10% change from control
8 | 30 | 2.8 | 19 | Cc1ncc2c(O)nc3ccc(-n4ccnc4)cc3n12 | 2 | 
1 | 24 | 2 | 3 | Cc1nccn1-c1ccc2nc(O)c3cnc(C)n3c2n1 | 0.4 | 
 | 59 | 23 | 14 | CCc1nccn1-c1ncnc2c1nc(O)c1cnc(CC)n12 |  | IC50 [43]: Not reached

Compound | IC50 [2] [µM] | EC50 [3] [µM] | EC50 [4] [µM] | IC50 [5] [µM] | CFC20 [1] [µM] | also measured
O=[N+]([O-])OCC(CO[N+](=O)[O-])O[N+](=O)[O-] [NITROGLYCERIN] |  | 0.01 | 0.007 |  |  | Delta [27]: -17%; Delta [28]: <10%; IC50 [29]: Not Active; Delta [21]: -9%; Delta [30]: -20%; Delta [22]: -14%; Delta [31]: -39%; Delta [24]: <10%; IC50 [32]: Not Active; CFC20 [33]: inactive; Delta [26]: -30%; Delta [34]: <10%
